Calls of active or inactive are those of the source. No cut-off for these calls is given here.
Columns and labels:
[1] = Cytotoxicity against CHO cells assessed as cell viability after 24 hrs by MTT assay; format: cell-based, Cricetulus griseus; conditions: chinese hamster
Procedure, shortened: (§1)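 Cells were kept in RPMI with 10% FBS. 5×10^3 cells/well were settled 24 h, then exposed to compound from DMSO (final <0.5%): CHO for 24 h, HepG2 for 72 h, in duplicate. Wells were checked for precipitate. MTT was added for 2 h at 37 °C, formazan dissolved in DMSO, and A570 read (630 nm reference). Viability is % of untreated cells; CC50 from non-linear regression, mean of three experiments.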

[2] = (§2) Cytotoxicity against human HepG2 cells assessed as cell viability after 72 hrs by MTT assay; format: cell-based; conditions: HepG2 cells; procedure, shortened: as §1
Plasmodium falciparum [3] = experiment: Antiplasmodial activity against multi-drug resistant Plasmodium falciparum K1 infected in human erythrocytes assessed as parasite growth inhibition after 72 hrs by SYBR Green I dye-based fluorescence assay; format: functional, organism-based
[4] = Selectivity index, ratio of CC50 for human HepG2 cells to IC50 for multi-drug resistant Plasmodium falciparum K1 infected in human erythrocytes
HepG2 = experiment: as §2; format: cell-based; conditions: hepg2, 72 h; procedure, shortened: as §1
Plasmodium falciparum [5] = experiment: Antiplasmodial activity against multi-drug resistant Plasmodium falciparum K1 infected in human erythrocytes assessed as depolarization of mitochondrial membrane at IC50 after 20 mins by flow cytometric analysis; format: functional, organism-based
[6] = Genotoxicity in DNA (unknown origin) incubated for 24 hrs in dark condition by methyl green displacement assay
Procedure, shortened: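 DNA-methyl green (4 mg in 20 mL 0.05 M Tris-HCl pH 7.5 with 7.5 mmol/L MgSO4) was shaken 24 h at 37 °C. It was then added to compound from DMSO (final <0.5%). A630 was read, and read again after 24 h at room temperature in the dark. DC50 is the concentration displacing 50% of methyl green.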

Plasmodium yoelii = experiment: Antiplasmodial activity against liver stage of Plasmodium yoelii 17X NL sporozoites infected in human HepG2 cells expressing CD81 after 48 hrs by DAPI staining-based immunofluorescence analysis; format: functional, organism-based; conditions: HepG2, 48 h
Procedure, shortened: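 HepG2/CD81 cells were grown in D-MEM with 10% FBS. 25×10^3 cells/well went on collagen-coated wells; after 24 h they received compound and 5000 P. yoelii sporozoites together, then were spun 900 × g for 10 min at 4 °C. Treatment was renewed at 3 h and 24 h. At 48 h cells were methanol-fixed, stained with anti-HSP70 immunofluorescence, and parasites counted by microscopy. IC50 is 50% fewer parasites than in 0.5% DMSO controls.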

[7] = Cytotoxicity against human HepG2 cells expressing CD81 assessed as cell viability after 72 hrs by CellTiter-glo assay; format: cell-based
Salmonella typhimurium [8] = experiment: Mutagenicity in Salmonella typhimurium TA97A at 2.5 mM after 1 hr by Ames test in absence of S9 fraction; format: toxicity, organism-based; conditions: salmonella enterica subsp. enterica serovar typhimurium, 2500 µM
Procedure, shortened: (§3)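 Tester strains were grown overnight in nutrient broth. 0.1 mL culture was incubated 1 h at 37 °C with shaking with compound (2.5–25 mM DMSO solutions), with or without 4% S9 mix. Top agar was added and the mix plated on Vogel-Bonner agar. Revertants were counted after 48 h at 37 °C in the dark. A twofold rise over spontaneous revertants counts as mutagenic.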

Salmonella typhimurium [9] = experiment: Mutagenicity in Salmonella typhimurium TA100 at 2.5 mM after 1 hr by Ames test in absence of S9 fraction; format: toxicity, organism-based; conditions: salmonella enterica subsp. enterica serovar typhimurium, 2500 µM; procedure, shortened: as §3
[10] = Inhibition of Plasmodium falciparum DHFR after 48 hrs
Procedure, shortened: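 Recombinant S. cerevisiae whose own DHFR is replaced by the P. falciparum DHFR domain was used. 1×10^4 cells were grown in YEPD with compound from DMSO (final <0.5%) at 30 °C for 48 h, in duplicate. Growth was read as A660. IC50 (50% growth inhibition) came from non-linear regression.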

[11] = Selectivity index, ratio of CC50 for human HepG2 cells expressing CD81 to IC50 for liver stage of Plasmodium yoelii 17X NL sporozoites infected in human HepG2 cells expressing CD81; format: functional
Plasmodium falciparum [12] = experiment: Antiplasmodial activity against multi-drug resistant Plasmodium falciparum K1 infected in human erythrocytes assessed as parasite growth inhibition after 72 hrs by SYBR Green I dye-based fluorescence assay in presence of ascorbic acid; format: functional, organism-based; conditions: K1, 72 h
Procedure, shortened: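 Same SYBR Green I 72 h growth assay on the K1 strain (2% haematocrit, 1% parasitaemia, 37 °C, 6% CO2/14% O2/80% N2, DMSO <0.5%), with 800 µM ascorbic acid in the medium as radical trap. Duplicates; artesunate as positive control; IC50 derived.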

[13] = Plasmodium falciparum, K1, 72 h, read-out: IC50

| Compound | CC50 at 72 h [2] [µM] | IC50 (Plasmodium falciparum [3]; [13]) [µM] | further results |
| --- | --- | --- | --- |
| COc1cccc2c1C(=O)c1c(O)c3c(c(O)c1C2=O)C[C@@](O)(C(=O)CO)C[C@@H]3O[C@H]1C[C@H](N)[C@H](O)[C@H](C)O1 [DOXORUBICIN] | – | – | CC50 at 24 h [1]: 0.6 µM |
| CC(C)Nc1nc2c(-c3ccc(Br)cc3)csc2c(=O)[nH]1 | 6.5 | > 5 | – |
| CC(C)Nc1nc2cc(-c3ccc(F)cc3)sc2c(=O)[nH]1 | > 25 | 0.5 | Ratio CC50/IC50 [4]: >66 |
| CCC(CC)Nc1nc2cc(-c3ccc(C)cc3)sc2c(=O)[nH]1 | 101 | > 5 | – |
| Cc1ccc(-c2csc3c(=O)[nH]c(NC(C)(C)C)nc23)cc1 | 1.4 | > 5 | – |
| COc1ccc(-c2csc3c(=O)[nH]c(NC(C)C)nc23)cc1 | 27.8 | > 5 | – |
| CC(C)Nc1nc2c(-c3ccc(Cl)cc3)csc2c(=O)[nH]1 | 7.1 | > 5 | – |
| Cc1ccc(-c2cc3nc(N)[nH]c(=O)c3s2)cc1 | – | – | CC50 (HepG2): ND(Insoluble); IC50 (Plasmodium falciparum [3]): ND(Insoluble) |
| CC(C)Nc1nc2cc(-c3ccc(Br)cc3)sc2c(=O)[nH]1 | 13.4 | 1.7 | Ratio CC50/IC50 [4]: 9 |
| CC(C)(C)Nc1nc2cc(-c3ccc(Cl)cc3)sc2c(=O)[nH]1 | – | – | Activity (Plasmodium falciparum [5]): inactive |
| COc1cccc2c1C(=O)c1c(O)c3c(c(O)c1C2=O)C[C@@](O)(C(C)=O)C[C@@H]3O[C@H]1C[C@H](N)[C@H](O)[C@H](C)O1 [DAUNORUBICIN] | – | – | DC50 [6]: 1 µM |
| CC(C)(C)Nc1nc2c(-c3ccc(F)cc3)csc2c(=O)[nH]1 | 2.3 | > 5 | – |
| CCCNc1nc2cc(-c3ccc(C)cc3)sc2c(=O)[nH]1 | > 62.5 | > 5 | – |
| Cc1ccccc1-c1cc2nc(NC(C)(C)C)[nH]c(=O)c2s1 | 4 | 1.7 | Ratio CC50/IC50 [4]: 2 |
| Cc1ccc(-c2csc3c(=O)[nH]c(NC(C)C)nc23)cc1 | 8.8 | 2.7 | Ratio CC50/IC50 [4]: 3 |
| C[C@@H]1CC[C@H]2[C@@H](C)C(=O)O[C@@H]3O[C@@]4(C)CC[C@@H]1[C@]32OO4 [ARTEMISININ] | – | – | IC50 (Plasmodium yoelii): > 10 µM; CC50 at 72 h [7]: > 10 µM |
| COc1ccc(-c2cc3nc(NC(C)(C)C)[nH]c(=O)c3s2)cc1 | 32.3 | > 5 | – |
| CC(C)(C)Nc1nc2cc(-c3ccccc3)sc2c(=O)[nH]1 | 12.5 | 1 | Ratio CC50/IC50 [4]: 10 |
| CCCCN(C)c1nc2cc(-c3ccc(C)cc3)sc2c(=O)[nH]1 | 3 | > 5 | – |
| CCN(CCCl)CCCNc1c2ccc(Cl)cc2nc2ccc(OC)cc12 | – | – | Activity (Salmonella typhimurium [8]): Toxic; Activity (Salmonella typhimurium [9]): Toxic |
| Cc1cccc(-c2cc3nc(NC(C)(C)C)[nH]c(=O)c3s2)c1 | 14.1 | 3.6 | Ratio CC50/IC50 [4]: 3 |
| CC1(C)N=C(N)N=C(N)N1c1ccc(Cl)cc1 [CYCLOGUANIL] | – | – | IC50 [10]: 5 µM |
| CCCN(CCC)c1nc2cc(-c3ccc(C)cc3)sc2c(=O)[nH]1 | – | – | CC50 (HepG2): ND(Insoluble); IC50 (Plasmodium falciparum [3]): ND(Insoluble) |
| CCCCCCNc1nc2cc(-c3ccc(C)cc3)sc2c(=O)[nH]1 | 10.6 | > 5 | – |
| Cc1ccc(-c2cc3nc(NC(C)(C)C)[nH]c(=O)c3s2)cc1 | – | – | Activity (Plasmodium falciparum [5]): inactive |
| CC(C)Nc1nc2ccsc2c(=O)[nH]1 | 23.9 | > 5 | – |

| Compound | CC50 at 72 h [2] [µM] | IC50 (Plasmodium falciparum [3]; [13]) [µM] | further results |
| --- | --- | --- | --- |
| Cc1ccc(-c2ccc3nc(NC(C)(C)C)[nH]c(=O)c3c2)cc1.Cl | 0.49 | > 5 | Ratio CC50/IC50 [4]: <10.2 |
| COc1cc(NC(C)CCCN)c2ncccc2c1 (stereo not given) [PRIMAQUINE] | – | – | IC50 (Plasmodium yoelii): 1.16 µM; CC50 at 72 h [7]: 6.1 µM; Ratio CC50/IC50 [11]: 5.3 |
| CCCCCCCNc1nc2cc(-c3ccc(C)cc3)sc2c(=O)[nH]1 | 6.8 | > 5 | – |
| C[C@H]1[C@H](OC(=O)CCC(=O)O)O[C@@H]2O[C@@]3(C)CC[C@H]4[C@H](C)CC[C@@H]1[C@@]24OO3 [ARTESUNATE] | – | – | IC50 (Plasmodium falciparum [12]): 0.7 µM |
| Cc1ccc(-c2cc3nc(NC(C)C)[nH]c(=O)c3s2)cc1 | – | – | Activity (Plasmodium falciparum [5]): inactive |
| CCCCCN(CCCCC)c1nc2cc(-c3ccc(C)cc3)sc2c(=O)[nH]1 | – | – | CC50 (HepG2): ND(Insoluble); IC50 (Plasmodium falciparum [3]): ND(Insoluble) |
| CCCCCCC(C)Nc1nc2cc(-c3ccc(C)cc3)sc2c(=O)[nH]1 (stereo not given) | 19.4 | > 5 | – |
| CC(C)(C)Nc1nc2ccsc2c(=O)[nH]1 | 8.4 | > 5 | – |
| CC(C)Nc1nc2c(-c3ccc(F)cc3)csc2c(=O)[nH]1 | > 15.6 | > 5 | – |
| CCCCNc1nc2cc(-c3ccc(C)cc3)sc2c(=O)[nH]1 | 6 | > 5 | – |
| CCCCCNc1nc2cc(-c3ccc(C)cc3)sc2c(=O)[nH]1 | 4.2 | > 5 | – |
| CC(C)(C)Nc1nc2cc(-c3ccc(Br)cc3)sc2c(=O)[nH]1 | 1.4 | > 5 | – |
| Cc1ccc(-c2cc3nc(NC(C)c4ccccc4)[nH]c(=O)c3s2)cc1 (stereo not given) | 9.2 | > 5 | – |
| O=C1C(O)=C([C@H]2CC[C@H](c3ccc(Cl)cc3)CC2)C(=O)c2ccccc21 [ATOVAQUONE] | > 15.6 | – | IC50 (Plasmodium yoelii): 0.009 µM; CC50 at 72 h [7]: 9.5 µM |
| COc1ccc(-c2cc3nc(NC(C)C)[nH]c(=O)c3s2)cc1 | 27.1 | 0.5 | Ratio CC50/IC50 [4]: 136 |
| [N-]=[N+]=[N-].[Na+] [SODIUM AZIDE] | – | – | Activity (Salmonella typhimurium [8]): Toxic; Activity (Salmonella typhimurium [9]): Toxic |
| CCCCN(CCCC)c1nc2cc(-c3ccc(C)cc3)sc2c(=O)[nH]1 | – | – | CC50 (HepG2): ND(Insoluble); IC50 (Plasmodium falciparum [3]): ND(Insoluble) |
| C[C@H]1c2cccc(O)c2C(=O)C2=C(O)[C@]3(O)C(=O)C(C(N)=O)=C(O)[C@@H](N(C)C)[C@@H]3[C@@H](O)[C@@H]21.O [DOXYCYCLINE] | – | – | Ratio CC50/IC50 [4]: 4 |
| CCN(CC)c1nc2cc(-c3ccc(C)cc3)sc2c(=O)[nH]1 | – | – | CC50 (HepG2): ND(Insoluble); IC50 (Plasmodium falciparum [3]): ND(Insoluble) |
| CCc1nc(N)nc(N)c1-c1ccc(Cl)cc1 [PYRIMETHAMINE] | – | – | IC50 [10]: 2.8 µM |
| Cc1ccc(-c2cc3nc(NCC(C)C)[nH]c(=O)c3s2)cc1 | 21.6 | > 5 | – |
| Cc1ccc(-c2cc3nc(NCc4ccccc4Cl)[nH]c(=O)c3s2)cc1 | 32.6 | > 5 | – |
| CC(C)Nc1nc2cc(-c3ccc(Cl)cc3)sc2c(=O)[nH]1 | > 15.6 | 0.6 | Ratio CC50/IC50 [4]: >26 |
| CC(C)(C)Nc1nc2cc(-c3ccc(F)cc3)sc2c(=O)[nH]1 | 5.1 | > 5 | – |
| Cc1ccc(-c2ccc3c(=O)[nH]c(NC(C)(C)C)nc3c2)cc1 | 0.98 | > 5 | Ratio CC50/IC50 [4]: <5.1 |

Reference: ChEMBL document CHEMBL3414541, “Discovery of new thienopyrimidinone derivatives displaying antimalarial properties toward both erythrocytic and hepatic stages of Plasmodium” (Eur J Med Chem, 2015)
